Published values collected from several papers.
Protocols differ between the studies behind these lines.
Target: Misshapen-like kinase 1 (MINK1, Homo sapiens, UniProt Q8N4C8)

`CCN1CCN(Cc2ccc(C(=O)Nc3ccc(C)c(Oc4ccc5c(c4)CC(=O)N5)c3)cc2C(F)(F)F)CC1` gave a remaining binding of 100% (binding; competition with immobilised ligand; 1 µM).
The remaining binding of `COc1ncc2cc3ccccc3nc2c1C#N` is reported as 99% (cell-free assay; competition with immobilised ligand; 5 µM).
For `CN(c1nccc(-c2cnn3ncccc23)n1)C1CC1`, the remaining binding was 100% (binding; 1 µM).
For `O=C(Nc1cccnn1)N1CC(C/C=C/c2cncc(Oc3ccc(C(F)(F)F)cn3)n2)C1`, the remaining binding was 100% (cell-free assay; competition with immobilised ligand; 1 µM).
`Cc1cnn2ncc(-c3ccnc(N(C)C)n3)c2c1` gave a remaining binding of 92% (binding; 1 µM).
For `CNC(=O)[C@@H]1CC[C@@H](n2c(-c3ccc4cnccc4c3)nc3ccc(C(=O)NCc4cccc(C(N)=O)c4)cc32)C1`, the remaining binding was 94% (binding; competition with immobilised ligand; 1 µM).
`CN(CCCC(F)(F)F)c1nccc(-c2cnn3ncccc23)n1` gave a remaining binding of 100% (binding; 1 µM).
For `CNCc1ccccc1-c1csc([C@H](C)Nc2nc(C)nc3cc(OC)c(OC)cc23)c1`, the remaining binding was 88% (cell-free assay; competition with immobilised ligand; 1 µM).
For `CC1CCCN1c1nccc(-c2cnn3ncccc23)n1` (stereo not shown), the remaining binding was 90% (binding; 1 µM).
With `C[C@@H](c1ccc(-n2cnc3c(N)ncnc32)cc1)N1CCc2nn(C)c(Cc3ccccc3)c2C1=O` the remaining binding was 88% (binding; competition with immobilised ligand; 0.1 µM).
With `CSc1cccnc1N1CCN(Cc2nc3ccccc3[nH]2)CC1` the remaining binding was 89% (cell-free assay; competition with immobilised ligand; 1 µM).
The remaining binding of `CN(C)c1nccc(-c2cnc3ncccn23)n1` is reported as 82% (binding; 1 µM).
For `O=C(c1ccc(Nc2ncc(Cl)c(-c3cc4ccccc4s3)n2)cc1)N1CCC(N2CCCC2)CC1`, the remaining binding was 42% (binding; competition with immobilised ligand; 1 µM).
With `O=C(Nc1cnc(Oc2ccc(F)cc2)nc1)N1CCc2ncccc2[C@@H]1c1ccc(F)cc1` the remaining binding was 100% (cell-free assay; competition with immobilised ligand; 1 µM).
`O=C(NCCCN1CCOCC1)c1ccc(Nc2nccc(-c3cc4ccccc4s3)n2)cc1` has a remaining binding of 46% (binding; competition with immobilised ligand; 1 µM).
With `Cc1c[nH]c2nccc(Oc3c(F)cc(Nc4cc(Cl)nc(N)n4)cc3F)c12` the remaining binding was 100% (cell-free assay; competition with immobilised ligand; 0.1 µM).
`N[C@H]1CCN(c2nccc(-c3cnn4ncccc34)n2)C1` gave a remaining binding of 100% (binding; 1 µM).
The remaining binding of `O=C(c1ccc(Nc2ncc(Cl)c(-c3ccc(Cl)s3)n2)cc1)N1CCC(N2CCCC2)CC1` is reported as 17% (binding; competition with immobilised ligand; 1 µM).
With `CC(=O)C1=C(C)N(c2cccc(C(F)(F)F)c2)C(=O)N[C@@H]1c1ccc(C#N)nc1` the remaining binding was 100% (cell-free assay; competition with immobilised ligand; 1 µM).
`C[C@@H]1CCN(c2nccc(-c3cnn4ncccc34)n2)C1` gave a remaining binding of 74% (binding; 1 µM).
For `O=C(NC[C@@H]1[C@H]2CN(C(=O)OCc3cc(C(F)(F)F)cc(C(F)(F)F)c3)C[C@@H]12)c1ccc2[nH]nnc2c1`, the remaining binding was 72% (cell-free assay; competition with immobilised ligand; 1 µM).
For `O=C(NCC1CCOCC1)c1n[nH]cc1NC(=O)c1c(F)cccc1F`, the remaining binding was 77% (binding; competition with immobilised ligand; 1 µM).
